Experiments:
Format in all cases: functional
LOX IMVI = assay: Growth inhibition of human LOXIMVI cells
How it was run: (§1)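 NCI 60 cancer cell line screen run per the Developmental Therapeutics Program protocol. Dose–response curves were plotted against log10 drug concentration for each cell line within its subpanel, and mean graph midpoint values were calculated.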

RXF 393 [1] = assay: Antiproliferative activity against human RXF393 cells assessed as cell growth at 10 uM; details: read-out: Activity
How it was run: (§2)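 NCI 60 cell line panel, single-dose screen (10^-5 M) run by the developmental therapeutics program protocol. Results are given as growth percent of treated cells relative to untreated control cells for each line.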

HT-29 = assay: Growth inhibition of human HT-29 cells; how it was run: as §1
UO-31 = assay: Growth inhibition of human UO31 cells
How it was run: (§3)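 Assayed in the NCI 60 human cancer cell line panel under the Developmental Therapeutics Program protocol. For each line, dose–response curves were plotted against log10 drug concentration. In the one-dose screen at 10^-5 M, growth was given as percent of untreated control cells, and mean graph midpoint values were averaged.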

M14 = assay: Growth inhibition of human M14 cells; how it was run: as §1
MDA-MB-435 = assay: Growth inhibition of human MDA-MB-435 cells; how it was run: as §1
SK-MEL-2 = assay: Growth inhibition of human SK-MEL-2 cells; how it was run: as §3
BT-549 = assay: Growth inhibition of human BT549 cells; how it was run: as §1
SW-620 = assay: Growth inhibition of human SW620 cells; how it was run: as §3
IGROV-1 [2] = assay: Antiproliferative activity against human IGROV1 cells assessed as cell growth at 10 uM; details: read-out: Activity; how it was run: as §2
RXF 393 [3] = assay: Growth inhibition of human RXF393 cells; how it was run: as §3
SNB-75 = assay: Growth inhibition of human SNB75 cells; how it was run: as §3
SK-MEL-5 = assay: Growth inhibition of human SK-MEL-5 cells; how it was run: as §3
[4] = Growth inhibition of human […] cells; how it was run: as §3
T47D = assay: Growth inhibition of human T47D cells; how it was run: as §3
TK-10 = assay: Growth inhibition of human TK10 cells; how it was run: as §3
HL-60(TB) = assay: Growth inhibition of human HL-60(TB) cells
How it was run: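 NCI 60-cell-line panel run under the Developmental Therapeutics Program protocol. Dose-response curves are plotted against log10 drug concentration for each cell line within its subpanel, and GI50 is read from these curves.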

CCRF-CEM = assay: Growth inhibition of human CCRF-CEM cells; how it was run: as §1
DU-145 = assay: Growth inhibition of human DU145 cells; how it was run: as §1
NCI-H23 = assay: Growth inhibition of human NCI-H23 cells; how it was run: as §1
HCC 2998 = assay: Growth inhibition of human HCC2998 cells; how it was run: as §1
NCI/ADR-RES = assay: Growth inhibition of human NCI/ADR-RES cells; how it was run: as §1
PC-3 = assay: Growth inhibition of human PC3 cells; how it was run: as §3
HOP-62 = assay: Growth inhibition of human HOP62 cells; how it was run: as §1
KM12 = assay: Growth inhibition of human KM12 cells; how it was run: as §1
786-0 = assay: Growth inhibition of human 786-0 cells; how it was run: as §1
Malme-3M = assay: Growth inhibition of human MALME-3M cells; how it was run: as §1
HCT-116 = assay: Growth inhibition of human HCT116 cells; how it was run: as §1
NCI-H322M = assay: Growth inhibition of human NCI-H322M cells; how it was run: as §1
NCI-H460 = assay: Growth inhibition of human NCI-H460 cells; how it was run: as §1
ACHN = assay: Growth inhibition of human ACHN cells; how it was run: as §1
CAKI-1 = assay: Growth inhibition of human Caki1 cells; how it was run: as §1
IGROV-1 [5] = assay: Growth inhibition of human IGROV1 cells; how it was run: as §1
EKVX = assay: Growth inhibition of human EKVX cells; how it was run: as §1
OVCAR-4 = assay: Growth inhibition of human OVCAR4 cells; how it was run: as §1
SF-539 = assay: Growth inhibition of human SF539 cells; how it was run: as §3
[6] = read-out: LC50 (the source's name)

Structure (SMILES): O=C1c2ccccc2C(=O)c2c1ccc1nccnc21
- GI50 (LOX IMVI): 4.2 µM
- TGI (LOX IMVI): 38.9 µM
- CC50 (LOX IMVI; [6]): > 100 µM
- growth at 10 µM (RXF 393 [1]): 105%
- GI50 (HT-29): 7.01 µM
- TGI (HT-29): > 100 µM
- CC50 (HT-29; [6]): > 100 µM
- GI50 (UO-31): 3.02 µM
- TGI (UO-31): 85.9 µM
- CC50 (UO-31; [6]): > 100 µM
- GI50 (M14): 5.14 µM
- TGI (M14): > 100 µM
- CC50 (M14; [6]): > 100 µM
- GI50 (MDA-MB-435): 11.1 µM
- TGI (MDA-MB-435): 23.7 µM
- CC50 (MDA-MB-435; [6]): 50.4 µM
- GI50 (SK-MEL-2): 12.7 µM
- TGI (SK-MEL-2): 55.9 µM
- CC50 (SK-MEL-2; [6]): > 100 µM
- GI50 (BT-549): 12.2 µM
- LC50 (BT-549): > 100 µM
- TGI (BT-549): 93.5 µM
- GI50 (SW-620): 1.71 µM
- TGI (SW-620): 30.8 µM
- CC50 (SW-620; [6]): > 100 µM
- growth at 10 µM (IGROV-1 [2]): 3.44%
- GI50 (RXF 393 [3]): 6.43 µM
- TGI (RXF 393 [3]): > 100 µM
- CC50 (RXF 393 [3]; [6]): > 100 µM
- GI50 (SNB-75): 11.9 µM
- TGI (SNB-75): > 100 µM
- CC50 (SNB-75; [6]): > 100 µM
- GI50 (SK-MEL-5): 3.93 µM
- TGI (SK-MEL-5): 17.1 µM
- CC50 (SK-MEL-5; [6]): 44.4 µM
- GI50 [4]: 1.61 µM
- TGI [4]: > 100 µM
- CC50 [4, 6]: > 100 µM
- GI50 (T47D): 12.6 µM
- LC50 (T47D): > 100 µM
- TGI (T47D): 75.1 µM
- GI50 (TK-10): 5 µM
- TGI (TK-10): > 100 µM
- CC50 (TK-10; [6]): > 100 µM
- GI50 (HL-60(TB)): 0.68 µM
- TGI (HL-60(TB)): 11.5 µM
- CC50 (HL-60(TB); [6]): 83.7 µM
- GI50 (CCRF-CEM): 2.46 µM
- TGI (CCRF-CEM): > 100 µM
- CC50 (CCRF-CEM; [6]): > 100 µM
- GI50 (DU-145): 11.4 µM
- TGI (DU-145): 34.3 µM
- CC50 (DU-145; [6]): > 100 µM
- GI50 (NCI-H23): 12 µM
- TGI (NCI-H23): 70.3 µM
- CC50 (NCI-H23; [6]): > 100 µM
- GI50 (HCC 2998): 1.4 µM
- TGI (HCC 2998): 83.5 µM
- CC50 (HCC 2998; [6]): > 100 µM
- GI50 (NCI/ADR-RES): 5.68 µM
- TGI (NCI/ADR-RES): > 100 µM
- CC50 (NCI/ADR-RES; [6]): > 100 µM
- TGI (PC-3): > 100 µM
- CC50 (PC-3; [6]): > 100 µM
- GI50 (HOP-62): 5.64 µM
- TGI (HOP-62): > 100 µM
- CC50 (HOP-62; [6]): > 100 µM
- GI50 (KM12): 5.26 µM
- TGI (KM12): 49.5 µM
- CC50 (KM12; [6]): > 100 µM
- GI50 (786-0): 8.87 µM
- TGI (786-0): > 100 µM
- CC50 (786-0; [6]): > 100 µM
- GI50 (Malme-3M): 4.48 µM
- TGI (Malme-3M): 20.7 µM
- CC50 (Malme-3M; [6]): 70.8 µM
- GI50 (HCT-116): 12.3 µM
- TGI (HCT-116): > 100 µM
- CC50 (HCT-116; [6]): > 100 µM
- GI50 (NCI-H322M): 16.3 µM
- TGI (NCI-H322M): 96.1 µM
- CC50 (NCI-H322M; [6]): > 100 µM
- GI50 (NCI-H460): 2.01 µM
- TGI (NCI-H460): 26.9 µM
- CC50 (NCI-H460; [6]): > 100 µM
- GI50 (ACHN): 3.85 µM
- TGI (ACHN): > 100 µM
- CC50 (ACHN; [6]): > 100 µM
- GI50 (CAKI-1): 5.83 µM
- TGI (CAKI-1): > 100 µM
- CC50 (CAKI-1; [6]): > 100 µM
- GI50 (IGROV-1 [5]): 2.55 µM
- TGI (IGROV-1 [5]): 35.9 µM
- CC50 (IGROV-1 [5]; [6]): > 100 µM
- GI50 (EKVX): 3.45 µM
- TGI (EKVX): 72.1 µM
- CC50 (EKVX; [6]): > 100 µM
- GI50 (OVCAR-4): 10.5 µM
- TGI (OVCAR-4): > 100 µM
- CC50 (OVCAR-4; [6]): > 100 µM
- GI50 (SF-539): 2.18 µM
- TGI (SF-539): 53.7 µM
- CC50 (SF-539; [6]): > 100 µM

Structure (SMILES): O=C1c2ccccc2C(=O)c2c1ccc1nc(-c3ccc4c(c3)OCO4)[nH]c21
- growth at 10 µM (RXF 393 [1]): 120%
- growth at 10 µM (IGROV-1 [2]): 93.3%

Structure (SMILES): N#Cc1ccc(-c2nc3ccc4c(c3[nH]2)C(=O)c2ccccc2C4=O)cc1
- growth at 10 µM (RXF 393 [1]): 117%
- growth at 10 µM (IGROV-1 [2]): 66.3%

From ChEMBL document CHEMBL1152649, “Synthesis, cytotoxicity and human telomerase inhibition activities of a series of 1,2-heteroannelated anthraquinones and anthra[1,2-d]imidazole-6,11-dione homologues” (2009)
